Measured values: ChEMBL document CHEMBL3861985, “Discovery of N-(1-(3-(4-phenoxyphenyl)-1,2,4-oxadiazol-5-yl)ethyl)acetamides as novel acetyl-CoA carboxylase 2 (ACC2) inhibitors with peroxisome proliferator-activated receptor α/δ (PPARα/δ) dual agonistic activity” (Bioorg Med Chem, 2016)

Experiments:
Acetyl-CoA carboxylase 2 [1] = molecular target: T1, Acetyl-CoA carboxylase 2 (Homo sapiens, UniProt O00763); assay: Inhibition of full length recombinant C-terminal His-tagged human ACC2 expressed in baculovirus infected sf9 cells at 30 uM using acetyl-CoA as substrate after 90 mins by ATP consumption assay relative to N-(4-(4-(4-isopropoxyphenoxy)phenyl)but-3-yn-2-yl)acetamide
How it was run: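 ATP-consumption assay with His-tagged human ACC2 (50 ng/well), 0.5 mM acetyl-CoA, 0.5 μM ATP and bicarbonate/citrate/Mg2+ in HEPES pH 7.5, run 90 min at 37 °C. Residual ATP was measured. Inhibition at 30 μM is expressed as a percentage of the maximum inhibition reached by the reference ACC inhibitor (set to 100%).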
Target sequence in this assay (O00763 whole entry, looked up): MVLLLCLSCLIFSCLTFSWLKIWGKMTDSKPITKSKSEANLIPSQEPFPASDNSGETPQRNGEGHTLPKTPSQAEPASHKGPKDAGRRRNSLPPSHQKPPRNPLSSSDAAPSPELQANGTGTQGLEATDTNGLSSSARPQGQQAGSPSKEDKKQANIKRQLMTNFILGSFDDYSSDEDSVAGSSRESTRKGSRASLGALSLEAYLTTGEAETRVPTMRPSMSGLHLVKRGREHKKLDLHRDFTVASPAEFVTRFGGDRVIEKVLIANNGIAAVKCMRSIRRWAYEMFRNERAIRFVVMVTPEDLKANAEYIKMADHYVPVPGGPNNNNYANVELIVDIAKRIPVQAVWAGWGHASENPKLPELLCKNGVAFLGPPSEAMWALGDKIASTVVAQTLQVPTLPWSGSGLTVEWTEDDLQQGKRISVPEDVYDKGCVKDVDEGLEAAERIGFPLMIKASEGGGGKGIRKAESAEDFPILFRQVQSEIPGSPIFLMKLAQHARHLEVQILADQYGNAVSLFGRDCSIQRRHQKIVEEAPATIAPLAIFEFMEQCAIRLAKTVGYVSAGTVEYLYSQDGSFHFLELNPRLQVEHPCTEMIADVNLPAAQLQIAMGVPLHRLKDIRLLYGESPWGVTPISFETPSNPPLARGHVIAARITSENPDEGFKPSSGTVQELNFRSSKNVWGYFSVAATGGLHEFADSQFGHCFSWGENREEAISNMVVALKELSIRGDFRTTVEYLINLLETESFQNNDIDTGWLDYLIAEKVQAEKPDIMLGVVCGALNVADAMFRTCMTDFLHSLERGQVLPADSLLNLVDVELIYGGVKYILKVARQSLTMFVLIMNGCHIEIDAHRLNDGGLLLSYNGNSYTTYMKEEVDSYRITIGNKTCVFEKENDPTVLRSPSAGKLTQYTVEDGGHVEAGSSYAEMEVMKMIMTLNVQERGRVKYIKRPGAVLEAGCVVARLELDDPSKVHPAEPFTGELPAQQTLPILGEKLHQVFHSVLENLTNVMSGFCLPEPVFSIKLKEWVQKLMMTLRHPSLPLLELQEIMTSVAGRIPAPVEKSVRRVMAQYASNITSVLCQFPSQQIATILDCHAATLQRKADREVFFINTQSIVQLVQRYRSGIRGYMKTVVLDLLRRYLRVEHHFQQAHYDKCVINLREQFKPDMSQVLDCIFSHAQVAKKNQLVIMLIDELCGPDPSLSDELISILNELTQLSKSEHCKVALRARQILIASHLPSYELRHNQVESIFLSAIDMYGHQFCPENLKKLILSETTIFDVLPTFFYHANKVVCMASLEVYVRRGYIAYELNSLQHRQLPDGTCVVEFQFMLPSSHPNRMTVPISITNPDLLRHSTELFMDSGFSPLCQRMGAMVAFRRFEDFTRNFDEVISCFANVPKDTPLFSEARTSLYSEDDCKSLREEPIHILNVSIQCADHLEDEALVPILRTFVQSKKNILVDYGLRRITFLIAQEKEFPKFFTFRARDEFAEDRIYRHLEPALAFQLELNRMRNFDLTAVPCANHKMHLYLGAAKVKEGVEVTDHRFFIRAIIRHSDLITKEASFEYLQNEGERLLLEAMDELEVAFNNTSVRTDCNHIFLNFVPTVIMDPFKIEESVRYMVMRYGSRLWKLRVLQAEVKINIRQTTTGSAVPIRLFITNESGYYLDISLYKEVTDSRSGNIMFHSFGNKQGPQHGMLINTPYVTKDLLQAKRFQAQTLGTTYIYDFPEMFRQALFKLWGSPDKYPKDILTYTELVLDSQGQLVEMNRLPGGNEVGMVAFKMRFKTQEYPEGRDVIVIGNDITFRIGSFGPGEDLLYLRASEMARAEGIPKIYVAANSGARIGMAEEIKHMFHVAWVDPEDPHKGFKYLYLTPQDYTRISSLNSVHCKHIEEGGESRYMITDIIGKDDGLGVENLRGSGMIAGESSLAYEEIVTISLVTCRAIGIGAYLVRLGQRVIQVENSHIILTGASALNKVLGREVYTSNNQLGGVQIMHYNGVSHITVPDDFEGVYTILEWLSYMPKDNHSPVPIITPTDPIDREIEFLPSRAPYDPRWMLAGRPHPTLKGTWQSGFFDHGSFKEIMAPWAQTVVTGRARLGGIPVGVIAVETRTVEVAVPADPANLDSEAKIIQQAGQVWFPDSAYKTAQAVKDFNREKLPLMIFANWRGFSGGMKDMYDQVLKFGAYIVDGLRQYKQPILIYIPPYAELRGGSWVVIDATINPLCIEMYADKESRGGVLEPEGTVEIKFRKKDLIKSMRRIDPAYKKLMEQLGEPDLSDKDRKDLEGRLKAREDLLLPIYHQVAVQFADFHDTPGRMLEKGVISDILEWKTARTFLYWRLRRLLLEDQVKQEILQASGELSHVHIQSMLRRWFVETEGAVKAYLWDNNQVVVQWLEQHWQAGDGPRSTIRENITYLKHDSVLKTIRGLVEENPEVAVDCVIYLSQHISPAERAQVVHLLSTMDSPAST

Acetyl-CoA carboxylase 2 [2] = molecular target: T1, Acetyl-CoA carboxylase 2; assay: Inhibition of full length recombinant C-terminal His-tagged human ACC2 expressed in baculovirus infected sf9 cells using acetyl-CoA as substrate after 90 mins by ATP consumption assay
How it was run: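 Recombinant C-terminal His-tagged human ACC2 (50 ng/well) was run in 30 mM HEPES pH 7.5 with 18 mM NaHCO3, 1.0 mg/mL BSA, 0.5 μM ATP, 1 mM DTT, 4 mM MgCl2, 2 mM sodium citrate, 0.5 mM acetyl-CoA and 1% DMSO. Inhibitor ranged 0–100 μM. Enzyme addition started the reaction, then 90 min at 37 °C. Residual ATP was read by luminescence. Triplicates; IC50 from dose–response curves.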
Target sequence in this assay (O00763 whole entry): as the sequence (O00763 whole entry, looked up) above

[3] = molecular target: T2, Peroxisome proliferator-activated receptor alpha (Homo sapiens, UniProt Q07869); assay: Agonist activity at GAL4-tagged human PPARalpha ligand binding domain chimeric receptor expressed in HEK293 cells after 24 hrs by luciferase reporter gene assay; type: cell-based
T2 sequence (Q07869 whole entry): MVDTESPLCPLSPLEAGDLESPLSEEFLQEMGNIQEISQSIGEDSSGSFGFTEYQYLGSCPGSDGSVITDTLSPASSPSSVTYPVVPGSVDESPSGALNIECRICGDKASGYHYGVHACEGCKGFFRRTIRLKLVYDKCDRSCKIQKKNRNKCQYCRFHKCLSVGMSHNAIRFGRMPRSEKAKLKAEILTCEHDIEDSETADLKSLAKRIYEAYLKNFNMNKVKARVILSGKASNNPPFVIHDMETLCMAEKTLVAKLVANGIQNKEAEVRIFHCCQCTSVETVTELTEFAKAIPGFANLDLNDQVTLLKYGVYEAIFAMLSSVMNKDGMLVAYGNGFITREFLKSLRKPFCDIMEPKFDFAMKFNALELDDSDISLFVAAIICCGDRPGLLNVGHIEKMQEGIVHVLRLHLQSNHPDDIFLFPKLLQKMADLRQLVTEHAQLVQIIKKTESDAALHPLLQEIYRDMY
How it was run: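 HEK293 cells seeded at 20% confluence the day before. They were co-transfected by calcium phosphate with a CMX-GAL4N-hPPARα, γ or δ LBD plasmid (30 ng), TK-MH100x4-Luc reporter (100 ng) and CMX-β-galactosidase (10 ng). After 24 h, compound was added for 24 h (final 0.5% DMSO). Luciferase was read and normalized to β-galactosidase (2-nitrophenyl-β-D-galactopyranoside, A405). Triplicates; EC50 taken from dose–response curves.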

[4] = molecular target: T3, Peroxisome proliferator-activated receptor delta (Homo sapiens, UniProt Q03181); assay: Agonist activity at GAL4-tagged human PPARdelta ligand binding domain chimeric receptor expressed in HEK293 cells after 24 hrs by luciferase reporter gene assay; type: cell-based
T3 sequence (Q03181 whole entry): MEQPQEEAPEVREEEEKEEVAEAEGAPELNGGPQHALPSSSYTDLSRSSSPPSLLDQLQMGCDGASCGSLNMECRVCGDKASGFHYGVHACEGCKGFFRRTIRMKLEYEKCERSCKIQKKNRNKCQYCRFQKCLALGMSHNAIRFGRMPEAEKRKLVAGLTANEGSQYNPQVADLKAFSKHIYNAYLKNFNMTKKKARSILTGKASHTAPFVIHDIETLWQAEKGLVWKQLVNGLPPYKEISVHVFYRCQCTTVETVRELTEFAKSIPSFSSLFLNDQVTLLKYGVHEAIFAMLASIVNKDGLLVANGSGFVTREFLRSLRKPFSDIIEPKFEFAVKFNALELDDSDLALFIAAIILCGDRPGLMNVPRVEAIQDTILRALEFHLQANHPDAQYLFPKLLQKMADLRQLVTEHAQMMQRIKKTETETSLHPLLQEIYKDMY

[5] = molecular target: T4, Peroxisome proliferator-activated receptor delta (Homo sapiens) (UniProt Q03181); assay: Agonist activity at GAL4-tagged human PPARdelta ligand binding domain chimeric receptor expressed in HEK293 cells after 24 hrs by luciferase reporter gene assay relative to GW501516; type: cell-based
T4 sequence (whole entry): T3 sequence (Q03181 whole entry)

[6] = molecular target: T5, Peroxisome proliferator-activated receptor alpha (Homo sapiens) (UniProt Q07869); assay: Agonist activity at GAL4-tagged human PPARalpha ligand binding domain chimeric receptor expressed in HEK293 cells after 24 hrs by luciferase reporter gene assay relative to GW7647; type: cell-based
T5 sequence (whole entry): T2 sequence (Q07869 whole entry)

| SMILES | Imax (Acetyl-CoA carboxylase 2 [1]) | IC50 (Acetyl-CoA carboxylase 2 [2]) | EC50 [3] | EC50 [4] | Emax [5] | Emax [6] |
| --- | --- | --- | --- | --- | --- | --- |
| CC(=O)NC(C)c1nc(-c2ccc(Oc3ccc(Oc4ccccc4)cc3)cc2)no1 (racemic) | 76% | 48 nM |  |  |  |  |
| CC(=O)N[C@H](C)c1nc(-c2ccc(Oc3ccccc3)cc2)no1 | 37% |  |  |  |  |  |
| CCCOc1ccc(Oc2ccc(-c3noc(C(C)NC(C)=O)n3)cc2)cc1 (configuration not stated) | 88% | 610 nM |  |  |  |  |
| COc1ccc(Oc2ccc(-c3noc(C(C)NC(C)=O)n3)cc2)cc1 (configuration not stated) | 17% |  | 210 nM | 390 nM |  |  |
| CC(=O)NCc1nc(-c2ccc(Oc3ccc(O)cc3)cc2)no1 | 3% |  |  |  |  |  |
| CC(=O)N[C@@H](C)c1nc(-c2ccc(Oc3ccc(Oc4ccccc4)cc3)cc2)no1 | 86% | 16 nM |  |  |  |  |
| CCCCCCOc1ccc(Oc2ccc(-c3noc(C(C)NC(C)=O)n3)cc2)cc1 (configuration not stated) | 93% | 260 nM |  |  |  |  |
| CC(=O)NC(C)C#Cc1ccc(Oc2ccc(OC(C)C)cc2)cc1 (configuration not stated) |  | 11 nM |  |  |  |  |
| CCOc1ccc(Oc2ccc(-c3noc(C(C)NC(C)=O)n3)cc2)cc1 (configuration not stated) | 35% | 420 nM | 330 nM | 370 nM |  |  |
| CC(=O)N[C@@H](C)c1nc(-c2ccc(Oc3ccccc3)cc2)no1 | 65% | 220 nM | 150 nM | 290 nM |  |  |
| CC(=O)NC(C)c1nc(-c2ccc(Oc3ccc(OC(C)C)cc3)cc2)no1 (configuration not stated) | 74% | 100 nM |  |  |  |  |
| CC(=O)NC(C)c1nc(-c2ccc(Oc3ccccc3)cc2)no1 (racemic) | 45% | 290 nM | 320 nM | 320 nM |  |  |
| CC(=O)NC(C)c1nc(-c2ccc(Oc3ccc(O)cc3)cc2)no1 (configuration not stated) | 24% |  | 1000 nM | 1000 nM | 2 to 9% | 13 to 33% |
| CC(=O)NCc1nc(-c2ccc(Oc3ccc(OC(C)C)cc3)cc2)no1 | 83% | 1100 nM |  |  |  |  |
| CC(=O)N[C@H](C)c1nc(-c2ccc(Oc3ccc(Oc4ccccc4)cc3)cc2)no1 | 67% | 7500 nM |  |  |  |  |
